Assay results as given in ChEMBL document CHEMBL1141664, “Design and evaluation of anacardic acid derivatives as anticavity agents” (2008).
Values after ≈ are worked out from the molar mass of the structure shown. Active and inactive are the calls of the source. The calls are words filed in the database; no cut-off is given here.

Experiments:
Escherichia coli = assay: Antibacterial activity against Escherichia coli ATCC 9637 up to 200 ug/ml after 2 days by twofold broth dilution method; assay type: functional, organism-based
Procedure, shortened: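 Twofold serial broth dilution run in NYG broth (0.8% nutrient broth, 0.5% yeast extract, 0.1% glucose). MIC is the lowest concentration fully inhibiting visible growth.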

Streptococcus mutans [1] = assay: Antibacterial activity against Streptococcus mutans ATCC 25175 after 2 days by twofold broth dilution method; assay type: functional; conditions: ATCC 25175, 48 h
Procedure, shortened: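 Freeze-dried S. mutans grown stationary 2 days at 37 °C in 3.7% BHI broth, then used as inoculum. Compounds serially 2-fold diluted in DMF and added to BHI broth, with solubility limiting the top concentration. MIC is the lowest concentration giving complete inhibition of visible growth after 2 days at 37 °C. At least triplicate on separate occasions.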

Cutibacterium acnes = assay: Antibacterial activity against Propionibacterium acnes ATCC 11827; assay type: functional
Streptococcus mutans [2] = assay: Antibacterial activity against Streptococcus mutans ATCC 25175 after 2 days by twofold broth dilution method in presence of anethole; assay type: functional; conditions: ATCC 25175, 48 h

## CCCCCC(CC)Cc1cccc(O)c1C(=O)O (stereo unspecified)
Escherichia coli
  Activity: inactive
Streptococcus mutans [1]
  MIC: 3.13 µg/mL (≈ 11.8 µM)

## O=C(O)c1c(O)cccc1CC1CCCCC1
Escherichia coli
  Activity: inactive
Streptococcus mutans [1]
  MIC: 25 µg/mL (≈ 107 µM)

## O=C(O)c1c(O)cccc1CCCCc1ccccc1
Escherichia coli
  Activity: inactive
Streptococcus mutans [1]
  MIC: 6.25 µg/mL (≈ 23.1 µM)

## O=C(O)c1c(O)cccc1CCc1ccc(O)c(O)c1
Escherichia coli
  Activity: inactive
Streptococcus mutans [1]
  MIC: 200 µg/mL (≈ 729 µM)

## O=C(O)c1c(O)cccc1CC1CCCCCCC1
Escherichia coli
  Activity: inactive
Streptococcus mutans [1]
  MIC: 6.25 µg/mL (≈ 23.8 µM)

## CCCCCCOC(=O)c1ccccc1O
Escherichia coli
  Activity: inactive

## O=C(O)c1c(O)cccc1CCc1ccccc1
Escherichia coli
  Activity: inactive
Streptococcus mutans [1]
  MIC: 50 µg/mL (≈ 206 µM)

## C=CC/C=C\C/C=C\CCCCCCCc1cccc(O)c1C(=O)OC
Escherichia coli
  Activity: inactive

## O=C(O)c1c(O)cccc1CCc1ccc(O)cc1
Escherichia coli
  Activity: inactive
Streptococcus mutans [1]
  MIC: 100 µg/mL (≈ 387 µM)

## O=C(O)c1c(O)cccc1CCC1CCCCC1
Escherichia coli
  Activity: inactive
Streptococcus mutans [1]
  MIC: 3.13 µg/mL (≈ 12.6 µM)

## CCCCCCCCCOC(=O)c1ccccc1O
Escherichia coli
  Activity: inactive

## O=C(O)c1c(O)cccc1CCc1cc(O)ccc1O
Escherichia coli
  Activity: inactive
Streptococcus mutans [1]
  MIC: 200 µg/mL (≈ 729 µM)

## O=C(O)c1c(O)cccc1CCc1cc(O)c(O)cc1O
Escherichia coli
  Activity: inactive
Streptococcus mutans [1]
  MIC: 200 µg/mL (≈ 689 µM)

## CCCCC(C)Cc1cccc(O)c1C(=O)O (stereo unspecified)
Escherichia coli
  Activity: inactive
Streptococcus mutans [1]
  MIC: 12.5 µg/mL (≈ 52.9 µM)

## CCCCCCCCCCCCc1cccc(O)c1C(=O)O
Escherichia coli
  Activity: inactive
Streptococcus mutans [1]
  MBC: 6.25 µg/mL (≈ 20.4 µM)
  MIC: 1.56 µg/mL (≈ 5.09 µM)

## O=C(O)c1c(O)cccc1CC1CCCCCCCCCCC1
Escherichia coli
  Activity: inactive
Streptococcus mutans [1]
  MIC: 1.56 µg/mL (≈ 4.9 µM)

## CCCCCC/C=C\CCCCCCCc1cccc(O)c1C(=O)O [GINGKOLIC ACID]
Escherichia coli
  Activity: inactive
Streptococcus mutans [1]
  MBC: 6.25 µg/mL (≈ 18 µM)
  MIC: 6.25 µg/mL (≈ 18 µM)

## CCCCCCCCCCCCCCCc1cccc(O)c1C(=O)O [ANACARDIC ACID]
Cutibacterium acnes
  MIC: 0.78 µg/mL (≈ 2.24 µM)
Escherichia coli
  Activity: inactive
Streptococcus mutans [1]
  MIC: > 800 µg/mL

## O=C(O)c1c(O)cccc1CCc1ccc(O)cc1O
Escherichia coli
  Activity: inactive
Streptococcus mutans [1]
  MIC: > 200 µg/mL

## C/C=C/c1ccc(OC)cc1
Escherichia coli
  Activity: inactive

## O=C(O)c1c(O)cccc1CC1CCCC1
Escherichia coli
  Activity: inactive
Streptococcus mutans [1]
  MIC: 25 µg/mL (≈ 113 µM)

## C=CC/C=C\C/C=C\CCCCCCCc1cccc(O)c1C(=O)O [ANACARDIC ACID]
Escherichia coli
  Activity: inactive
Streptococcus mutans [1]
  MBC: 6.25 µg/mL (≈ 18.2 µM)
  MIC: 1.56 µg/mL (≈ 4.56 µM)
Streptococcus mutans [2]
  MBC: 0.78 µg/mL

## C=CC/C=C\C/C=C\CCCCCCCc1cccc(OC(C)=O)c1C(=O)O
Escherichia coli
  Activity: inactive

## CC(C)CCCC(C)CCCc1cccc(O)c1C(=O)O (stereo unspecified)
Escherichia coli
  Activity: inactive
Streptococcus mutans [1]
  MIC: 0.78 µg/mL (≈ 2.67 µM)

## CCC/C=C\C/C=C\CCCCCCCc1cccc(O)c1C(=O)O
Escherichia coli
  Activity: inactive
Streptococcus mutans [1]
  MBC: 3.13 µg/mL (≈ 9.09 µM)
  MIC: 3.13 µg/mL (≈ 9.09 µM)
